According to the EternaBench riboswitch data:

System: MS2 coat protein
Assay: apparent Kd, MS2 coat protein; higher = weaker binding; RNA-MaP array; FMN 200 µM where present
In short: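 Stalled E. coli RNA polymerase transcribed each design on Illumina sequencing-chip clusters. The clusters were titrated with SNAP-549-labelled MS2 coat protein, starting at 0.7 or 1.5 nM and doubling up to 3 µM, first without ligand and then with constant ligand, in 100 mM Tris-HCl pH 7.5, 80 mM KCl, 4 mM MgCl2, BSA, DTT, yeast tRNA and Tween-20. Green signal was normalised to red-channel RNA signal and to the control-cluster median Fmax. The apparent Kd is the median of filtered binding-curve fits made for each cluster.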

[1] = designed as: OFF switch for flavin mononucleotide, no ligand
[2] = ligand present: flavin mononucleotide, designed as: OFF switch for flavin mononucleotide
[3] = designed as: ON switch for flavin mononucleotide, no ligand
[4] = ligand present: flavin mononucleotide, designed as: ON switch for flavin mononucleotide

| Sequence | apparent Kd [1] | apparent Kd [2] | apparent Kd [3] | apparent Kd [4] |
| --- | --- | --- | --- | --- |
| UCUGGGUCUGUGAGGAUAUUGGGUCUGAAAGGGCUCGAGAAGGCACAUGAGGAUCACCCAUGUAAGGGCUCGGG | 27.6 nM | 21.6 nM | – | – |
| UCUGGUCGAGGAUAUGCAUUCGUGCUUCGGCACGUAAGGUCACAUGAGGAUCACCCAUGUAGAAGGCGACCAGA | 19.6 nM | 35.9 nM | – | – |
| UCUGUCCUUGUCAGGAUAUCGAUGGUAAGACCAUGCGAGAAGGGACAUGAGGAUCACCCAUGUUCGACCUGGGU | 176 nM | 222 nM | – | – |
| UCUGUUGAAGGAUAUGCGUAAUGAGUUACGGCUCGAGGUCUACAUGAGGAUCACCCAUGUAGAAGGUCAUCAGA | 16.4 nM | 15.9 nM | – | – |
| UGAACUAUGUAGAAGGCCCACAUUAAUAUGUAGGGAGGAUAUACAUGAGGAUCACCCAUGUGAAGAGCAAGAGGGUUUAACAGA | 112 nM | 143 nM | – | – |
| UGAACUAUGUAGAAGGCCCAUAUCUAUAUUUAGGGAGGAUAUACAUGAGGAUCACCCAUGUAUAGAGCGGGUGGACCCGUCACU | 39 nM | 72.1 nM | – | – |
| UGAAGGUAAGGAUAUACAUGAGGAUCACCCAUGUUGUCAUUUCUGUCUGGGCAGGCAUGUAGAAGGUACCUACA | 26.4 nM | 87.3 nM | – | – |
| UGACCAGUCCAGAAGGUGACGUCUGCAACUAGUCAAGGAUAUGGGUUGGUUCACGGUCGGCUACAUGAGGAUCACCCAUGUACC | – | – | 8.26 nM | 5.87 nM |
| UGAGCGACCACAGGAUAUACUUGGUAAGACCGAGUAGAAGGGUGGAAGAGCGUGCAGUGACAUGAGGAUCACCCAUGUGGUUGU | – | – | 215 nM | 77.5 nM |
| UGAGCUACAGGAUAUACGUGACGACCGUGAGGUCGAAGGUUACAUGAGGAUCACCCAUGUAGAAGGGUAGUUCU | 148 nM | 148 nM | – | – |
| UGAUAACAUGUAGGAUAUCCAGCAUUGACCAUCGGAGAAGGACAUGAGGAUCACCCAUGUACCGAUACAAUGGGAUAUGGGAAU | 20.1 nM | 27.2 nM | – | – |
| UGAUAGCACAGAGGAUAUGCGUAUAGUUAUCACUACAUGAGGAUCACCCAUGUAGAAGGCUGUGCUAUCUAAGUCGGAAACGAC | 5.85 nM | 6.11 nM | – | – |
| UGAUAGGACAGAGGAUAUACCGAUAGGAGAUACUAUCGACUAUUCCUCACAUGAGGAUCACCCAUGUAGAAGGCUGUCCUAUCU | 15.5 nM | 60.2 nM | – | – |
| UGAUAGGACAGAGGAUAUACGGAUAGGAUCUACUAUCCUCCUUAAAUAACAUGAGGAUCACCCAUGUAGAAGGCUGUCCUAUCU | 17.2 nM | 39 nM | – | – |
| UGAUAGGACAGAGGAUAUGCCGAUAGGAUCUAUUAUCGAAGAAUCCUCACAUGAGGAUCACCCAUGUAGAAGGCUGUCCUAUCU | 9.32 nM | 36.6 nM | – | – |
| UGAUCGAAAGAUCAUAGAUUCUGGCAGGAUAUGCAGUAGUUUUAAUUUACAUGAGGAUCACCCAUGUAGAAGGGCUAGAGUCUA | 6.33 nM | 7.4 nM | – | – |
| UGAUCGAGAGAUCUUAGAUUCUGGUAGGAUAUAAAACAAUUGCGCUUUACAUGAGGAUCACCCAUGUAGAAGGACUAGAGUCUA | 6.72 nM | 5.96 nM | – | – |
| UGAUCGAGAGAUCUUAGAUUCUGGUAGGAUAUACAUUAAAAGCGCUUUACAUGAGGAUCACCCAUGUAGAAGGACUAGAGUCUA | 7.51 nM | 9.42 nM | – | – |
| UGAUCGAGAGAUCUUAGAUUCUGGUAGGAUAUACAUUAUGUAUGAUAUACAUGAGGAUCACCCAUGUAGAAGGACUAGAGUCUA | 6.2 nM | 9.39 nM | – | – |
| UGAUCUAUGUAGAAGGCCCAUAUCUAUAUUUAGGGAGGAUAUACAUGAGGAUCACCCAUGUAUAGAGCUAGUGGACUAGUCACC | 20.9 nM | 47.1 nM | – | – |
| UGCAUCAAUGAAGGAUAUCUAUGUCCAACAUGAGGAUCACCCAUGUUGAGGAUUACCUAUGUGUAGGAGAAGGUCAAUAUAACU | – | – | 6.67 nM | 6.12 nM |
| UGCAUGUCAGGAUAUCGUGCAUACAACGAAAGUUCUAUGUGCGAGAAGGGACAUGAGGAUCACCCAUGUCUUCG | 24 nM | 67.4 nM | – | – |
| UGCCGUUUAGGAUAUACAUGAGGAUCACCCAUGUGACAAACAUAUUUUACAAAACCAUGUAGAAGGAAACGGCA | 97.4 nM | 468 nM | – | – |
| UGCGCUGAGGGAGGAUAUGACAUGAGGAUCACCCAUGUGGUAGGUUUCUUGUCAGAAGGCCCGCAUGUACCGAAUUAGGUUCGU | 112 nM | 18.3 nM | – | – |
| UGCGUGGUCACAGGAUAUGCAAGAUAAACUUUAGCAGAAGGGUGAUCAAUUAGCUCAAUACCACAUGAGGAUCACCCAUGUCUA | – | – | 62.9 nM | 314 nM |
| UGCUGGCGAGGAUAUGCUCGGGAUGCUAGUCGCGCGGUUGCACAUGAGGAUCACCCAUGUAGAAGGUGUCUGUG | 170 nM | 169 nM | – | – |
| UGGAACUAGGGAGGAUAUGGGAAGAUACAUGAGGAUCACCCAUGUUUAAGAAUGCCGAGAGGCAACUAGAAGGCCCUAGUACCU | – | – | 454 nM | 20.3 nM |
| UGGACUGGGCAGAAGGGACAUGAGGAUCACCCAUGUCUUGGGCUACUUCAGUCAGGAUAUGCCCAUUAAAUAUCCGUGCAUCAA | 14.9 nM | 73.3 nM | – | – |

| Sequence | apparent Kd [1] | apparent Kd [2] | apparent Kd [3] | apparent Kd [4] |
| --- | --- | --- | --- | --- |
| UGGAUGGUAUGAGGAUAUGCGCGCGAAACGCGCGCAGAAGGCGUGUCAAUAGACAUGAGGAUCACCCAUGUACUAUCCAUCCAA | – | – | 85.2 nM | 9.82 nM |
| UGGUACAUCGGAGGAUAUCAUGUAGAGACAUGAGGAUCACCCAUGUCGAUGGAGACAUCGGAGAUUGAGAAGGCCGAUGUACCU | – | – | 109 nM | 22.2 nM |
| UGGUACAUGGGAGGAUAUCCUCAAGAGACAUGAGGAUCACCCAUGUAUUAUAAGCCGAAAGGCAUGGAGAAGGCCCAUGUACCU | – | – | 75.4 nM | 19.5 nM |
| UGGUACAUGGGAGGAUAUGGGUUGAUAACAUGAGGAUCACCCAUGUUAAAUAAGCCGAGAGGCUACUAGAAGGCUCAUGUACCU | – | – | 327 nM | 10.4 nM |
| UGGUACUAGGGAGGAUAUGGGAAGAUACAUGAGGAUCACCCAUGUUUAAGAAUGCCGAGAGGCAACUAGAAGGCCCGAGUACCU | – | – | 456 nM | 21.6 nM |
| UGGUACUAGGGAGGAUAUGGGAAGAUACAUGAGGAUCACCCAUGUUUAAGAAUGCCGAGAGGCAACUAGAAGGCCCUAGUAGCU | – | – | 539 nM | 19.9 nM |
| UGGUACUAGGGAGGAUAUGGGAAGAUACAUGAGGAUCACCCAUGUUUAAGAAUGCCGAGAGGCAAGUAGAAGGCCCUAGUACCU | – | – | 781 nM | 97.5 nM |
| UGGUACUAGGGAGGAUAUGGGAAGAUACAUGAGGAUCACCCAUGUUUAAGAAUGCCGAGAGGCAAUUAGAAGGCCCUAGUACCU | – | – | 983 nM | 148 nM |
| UGGUACUAGGGAGGAUAUGGGAAGAUACAUGAGGAUCACCCAUGUUUAAGAGUGCCGAGAGGCAACUAGAAGGCCCUAGUACCU | – | – | 1030 nM | 83 nM |
| UGGUACUAGGGAGGAUAUGGGAAGAUACAUGAGGAUCACCCAUGUUUCAGAAUGCCGAGAGGCAACUAGAAGGCCCUAGUACCU | – | – | 59.7 nM | 6.38 nM |
| UGGUACUAGGGAGGAUAUGGGAAGAUACAUGAGGAUCACCCAUGUUUUAGAAUGCCGAGAGGCAACUAGAAGGCCCUAGUACCU | – | – | 1110 nM | 74.5 nM |
| UGGUCAUCAUCAGGAUAUUAACAUGGGCUACAUUAAGAAGGGAUAGUGAGAUACGAACUGAACGCACAUGAGGAUCACCCAUGU | – | – | 39.6 nM | 26.5 nM |
| UGGUCAUGAUCAGGAUAUUAACAUGGGCUACAUUAAGAAGGGAUAGUGAGAUGCGAACUGAACGACAUGAGGAUCACCCAUGUA | – | – | 51.9 nM | 35.8 nM |
| UGGUCCUGAGGAUAUGCACCUCAAGUUAUCGUUCACCAUGCACAUGAGGAUCACCCAUGUAGAAGGUAGGAUCG | 18.8 nM | 16.6 nM | – | – |
| UGGUGGAAGCAGGAUAUGCUUGUUUUAUUGAUUGCAGAAGGGCUAACAUGAGGAUCACCCAUGUAAGAGGUGUU | 428 nM | 196 nM | – | – |
| UGGUGUGAAGGAUAUACAUGAGGAUCACCCAUGUAUGAGGUGGAGGUUGAGGUGGAGGGUAGAAGGUCAGGUGG | 27.3 nM | 27 nM | – | – |
| UGUAACCGAGGAUAUACAUGAGGAUCACCCAUGUAAUGUAGUAUAGUGUAUGUGAGGUGUAGAAGGUGGGAUGU | 75.6 nM | 71.6 nM | – | – |
| UGUAAUUAGUAAGGAUAUACUAGUGAUUAGCUUGUAGAAGGUACAGUCUUAUGUAUAACAAAUUAACAUGAGGAUCACCCAUGU | – | – | 10.2 nM | 8.74 nM |
| UGUACUAUAAGGUUAAUUGUAUAUUGAGAAGGCAUUCACAUGAGGAUCACCCAUGUAACAUGGGAUGAGGAUAUCAAUUUGUAC | – | – | 197 nM | 33.4 nM |
| UGUAUGGACAGAGGAUAUACCGAUAGGAGAUACUAUCGACUAGUCCUCACAUGAGGAUCACCCAUGUAGAAGGCUGUCCAUACU | 25.2 nM | 179 nM | – | – |
| UGUAUUAAUGGAGGAUAUCGAUAUCAAACAUGAGGAUCACCCAUGUUGAGGAUCACCCAUGUCCAUGAGAAGGCUGGCGUACGU | – | – | 45.4 nM | 40.9 nM |
| UGUCAUAUAUAGAAGGGUAGUAGGGAUUUACAUGAGGAUCACCCAUGUAUUAUAGGAUAUGUGUAUAGUUUUUAUUCAAGUAUA | 28.7 nM | 17.9 nM | – | – |
| UGUCAUAUAUAGAAGGGUAGUAGGGUUUUACAUGAGGAUCACCCAUGUAUUAUAGGAUAUGUGUAUAGUUUUUAUUCAAGUAUA | 32.8 nM | 25.4 nM | – | – |
| UGUCAUUUACAGAAGGGUAGUUGGGUUUUACAUGAGGAUCACCCAUGUUUUACAGGAUAUGUGUUUUGUUAAUAUUAAAGUUCA | 72.9 nM | 113 nM | – | – |
| UGUCCACAUGAGGAUCACCCAUGUCAGGAGGUGACAGGAUAUUGCGAAAAAAAAAAAAAGCAAGAAGGGUCUGAUU | – | – | 244 nM | 89.5 nM |
| UGUCGGAGAAGAGGAUAUUACAUGAGGAUCACCCAUGUAUGAACCAAUAGCUGGAAACAGCAAUGUAAGAAGGCUGCUCCGACA | 5.32 nM | 23.1 nM | – | – |
| UGUCGGAGCAGAGGAUAUAACAUGAGGAUCACCCAUGUAAUAAGAUCAAGCUGGAAACAGCAAUGUUAGAAGGCUGCUCCGACA | 219 nM | 1010 nM | – | – |
